The source made the active and inactive calls.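 How the source made its calls, unless noted: active means mean duplicate activation above the buffer control mean plus 5 SD of those controls; inactive means the rest.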
Experiments:
[1] = thallium flux activation in parental CHO cells, counter-screen for KCNQ1 potentiator project (AID 493006;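 active means duplicate-averaged activation above buffer control mean plus 5 SD of those controls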); settings: parental CHO-K1 cells, FluxOR thallium flux, at 10 µM; hits give high values
Outline: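 Test system: parental CHO-K1 cells, FluxOR dye-loaded / Probe or stimulus: potassium plus thallium depolarizing stimulus, 5x stock 12.5 mM K2SO4, Tl2SO4 / Timing: overnight 37 °C plating, 90 min dye, 20 min dark compound / Measured by: kinetic thallium-flux fluorescence / Read-out: max-minus-min fluorescence over baseline, percent of buffer-to-R-L3 span / Benchmarks: buffer and R-L3 controls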

[2] = target: Potassium voltage-gated channel subfamily KQT member 1 (Homo sapiens) (UniProt P51787); test: KCNQ1 potassium channel potentiators, confirmation, FluxOR thallium flux, CHO cells, duplicates (AID 493007;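 active means potentiation averaged over duplicate wells exceeding buffer-only control mean by more than 3 SD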;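 on outcome: cells depolarized by a potassium plus thallium sulfate stimulus after compound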;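 on potentiation: 0% = buffer-only wells and 100% = R-L3 activator control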); settings: KCNQ1 cell line, FluxOR thallium flux fluorescence, at 10 µM; hits give high values, % of reference activator effect, buffer zero
Sequence of Potassium voltage-gated channel subfamily KQT member 1 (Homo sapiens) (P51787 whole entry, looked up): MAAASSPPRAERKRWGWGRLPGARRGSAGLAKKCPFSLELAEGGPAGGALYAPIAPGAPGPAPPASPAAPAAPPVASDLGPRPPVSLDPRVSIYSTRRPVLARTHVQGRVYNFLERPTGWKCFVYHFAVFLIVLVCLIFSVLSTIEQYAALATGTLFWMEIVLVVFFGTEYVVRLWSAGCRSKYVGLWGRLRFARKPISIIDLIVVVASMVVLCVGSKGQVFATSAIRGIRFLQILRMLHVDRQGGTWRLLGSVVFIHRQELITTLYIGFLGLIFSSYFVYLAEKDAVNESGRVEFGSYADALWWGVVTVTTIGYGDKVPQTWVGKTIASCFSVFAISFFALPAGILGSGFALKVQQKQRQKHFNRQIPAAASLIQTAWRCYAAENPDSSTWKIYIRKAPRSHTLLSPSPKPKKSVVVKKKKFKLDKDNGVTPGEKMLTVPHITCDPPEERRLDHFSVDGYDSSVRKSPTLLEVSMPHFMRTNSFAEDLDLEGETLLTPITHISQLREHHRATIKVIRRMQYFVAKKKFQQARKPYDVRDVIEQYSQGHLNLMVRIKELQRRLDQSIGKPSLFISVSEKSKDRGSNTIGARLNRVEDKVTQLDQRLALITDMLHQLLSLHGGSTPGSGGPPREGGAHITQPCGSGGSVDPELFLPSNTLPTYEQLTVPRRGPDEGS
Outline: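 Assay system: CHO cells carrying KCNQ1 | Controls: Buffer and R-L3 controls | Schedule: FluxOR dye loading 90 min, compound exposure 20 min, room temperature | Read-out: Baseline-normalized fluorescence change, percent of buffer-to-R-L3 range | Replicates: Each compound tested in duplicate | Technique: Kinetic thallium influx fluorescence with FluxOR dye, 10 s baseline, 110 s post-stimulus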

[3] = target: Potassium voltage-gated channel subfamily KQT member 2 (Rattus norvegicus) (UniProt O88943); test: rat KCNQ2 channel potentiation, selectivity assay for KCNQ1 potentiator project, KCNQ2-CHO-K1 cells (AID 493009;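 active means mean duplicate potentiation above the buffer control mean plus 5 SD of buffer wells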;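 further: assay conditions were tuned for KCNQ1 rather than KCNQ2 modulators; signal is max minus min fluorescence divided by baseline after thallium stimulus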); settings: FluxOR thallium flux fluorescence, at 10 µM; hits give high values, scaled: buffer 0, activator control 100
Sequence of Potassium voltage-gated channel subfamily KQT member 2 (Rattus norvegicus) (O88943 whole entry, looked up): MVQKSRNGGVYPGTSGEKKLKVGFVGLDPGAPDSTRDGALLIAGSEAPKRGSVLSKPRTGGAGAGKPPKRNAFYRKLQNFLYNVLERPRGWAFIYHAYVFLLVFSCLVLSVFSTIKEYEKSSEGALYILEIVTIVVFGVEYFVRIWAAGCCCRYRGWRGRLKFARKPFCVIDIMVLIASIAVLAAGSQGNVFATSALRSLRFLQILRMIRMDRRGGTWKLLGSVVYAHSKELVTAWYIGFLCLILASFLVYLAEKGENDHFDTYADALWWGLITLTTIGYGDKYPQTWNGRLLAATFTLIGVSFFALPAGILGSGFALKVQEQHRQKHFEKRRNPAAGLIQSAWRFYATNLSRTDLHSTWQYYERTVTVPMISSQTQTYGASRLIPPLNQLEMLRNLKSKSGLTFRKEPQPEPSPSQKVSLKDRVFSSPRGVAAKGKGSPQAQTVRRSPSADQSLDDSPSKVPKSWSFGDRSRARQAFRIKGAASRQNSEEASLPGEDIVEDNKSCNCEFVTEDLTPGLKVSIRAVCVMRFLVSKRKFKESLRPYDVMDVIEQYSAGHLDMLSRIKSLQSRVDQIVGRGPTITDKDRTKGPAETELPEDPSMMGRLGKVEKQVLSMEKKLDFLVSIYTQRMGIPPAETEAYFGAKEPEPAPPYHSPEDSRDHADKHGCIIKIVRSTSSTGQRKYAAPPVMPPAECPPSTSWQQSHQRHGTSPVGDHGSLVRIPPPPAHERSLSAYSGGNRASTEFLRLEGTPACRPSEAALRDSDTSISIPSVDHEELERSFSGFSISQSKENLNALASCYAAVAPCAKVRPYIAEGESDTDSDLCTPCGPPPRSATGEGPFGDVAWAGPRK

[4] = target: Potassium voltage-gated channel subfamily KQT member 1 (Homo sapiens) (UniProt P51787); test: KCNQ1 channel current potentiators, confirmation, orthogonal assay for KCNQ1 potentiator project, IonWorks patch clamp, KCNQ1-CHO cells (AID 493184;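 active means current rise at least 3 SD above the untreated control mean in each of two repeat wells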); settings: automated patch clamp current, at 10 µM; hits give high values
Outline: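 Material: KCNQ1-expressing CHO cells; doses: 10 µM final, single point; probe or stimulus: voltage step from -90 mV holding to +40 mV, 2,000 ms; signal: automated voltage clamp, amphotericin B perforated patch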

[5] = target: Potassium voltage-gated channel subfamily E member 1 (Homo sapiens) + Potassium voltage-gated channel subfamily KQT member 1 (Homo sapiens) (UniProt P15382+P51787); test: KCNQ1/KCNE1 complex potentiators, confirmation, selectivity assay for KCNQ1 potentiator project, thallium flux, CHO-K1 KCNQ1/E1 cells (AID 493186); settings: FluxOR thallium flux, at 10 µM; hits give high values
Sequence of Potassium voltage-gated channel subfamily E member 1 (Homo sapiens) + Potassium voltage-gated channel subfamily KQT member 1 (Homo sapiens) (P51787 whole entry, looked up): as the sequence (P51787 whole entry, looked up) above
Outline: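 Test system: CHO-K1 cells with KCNQ1/E1. Times: 90-min dye loading then 20-min compound exposure, both at room temperature. Measured by: kinetic FluxOR thallium-flux fluorescence, 10 s baseline plus 110 s after stimulus. Repeats: duplicate wells per compound.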

Structure (SMILES) | outcome [1] | outcome [2] | outcome [3] | outcome [4] | outcome [5] | potentiation [2] | potentiation [3]
O=C(NC(=S)Nc1cccc(Cl)c1)c1cncc(Br)c1 | inactive | inactive | inactive | inactive | inactive | – | –
COc1ccc(C(=O)NC(=S)N(C)C2CCCCC2)cc1Br | inactive | inactive | inactive | inactive | inactive | – | –
CCOC(=O)c1sc(NC(=S)NC(=O)c2ccccc2)nc1C | inactive | inactive | inactive | inactive | inactive | – | –
CNC(=O)CSc1nc2c(c(=O)n(C)c(=O)n2C)n1Cc1ccc(C)cc1 | inactive | inactive | inactive | inactive | inactive | – | –
CCCCc1ccc(-c2csc(/C(C#N)=C/c3ccco3)n2)cc1 | inactive | – | inactive | inactive | inactive | 132% (active) | –
COc1ccc(-c2nnc(NC(=O)c3ccc(S(=O)(=O)N4CCCc5ccccc54)cc3)o2)cc1 | inactive | inactive | inactive | inactive | inactive | – | –
Cc1onc(-c2ccccc2)c1C(=O)NC(=S)Nc1sc2c(c1C#N)CCCC2 | inactive | – | inactive | inactive | inactive | 31.5% (active) | –
CCN(CC)S(=O)(=O)c1ccc(NC(=O)c2cccnc2Cl)c(NC(=O)c2cccnc2Cl)c1 | inactive | – | – | inactive | inactive | 43% (active) | 242% (active)
Cc1ccc(NC2=C(Cl)C(=O)OC2OC(=O)c2ccc(C)cc2)cc1 (stereo not given) | inactive | inactive | inactive | inactive | inactive | – | –
S=c1[nH]nc(-c2ccc(Br)o2)n1Cc1ccccc1 | inactive | inactive | inactive | inactive | inactive | – | –
COC(=O)C1=C(C)Nc2nc(-c3ccccc3)nn2C1c1ccc(C)o1 (stereo not given) | inactive | – | inactive | inactive | inactive | 30% (active) | –
CC(=O)C[C@H]1c2cc(C(F)(F)F)ccc2S(=O)(=O)N1C1CCCCC1 | inactive | – | inactive | inactive | inactive | 74% (active) | –
Cc1ccc(/C(O)=C/C(=O)C(=O)NNC(=O)C(O)(c2ccccc2)c2ccccc2)cc1 | inactive | inactive | inactive | inactive | inactive | – | –
Cc1ccc(/C=N/NC(=O)c2cc(C3CC3)nc3ccccc23)o1 | inactive | – | inactive | inactive | inactive | 29.5% (active) | –
O=C(O)/C=C/C(=O)c1ccc2c(c1)CCc1ccccc1-2 | inactive | inactive | inactive | inactive | inactive | – | –
Cc1ccc(-c2nc(=S)c3c(n2Cc2ccco2)CC(C)(C)OC3)cc1 | inactive | inactive | inactive | inactive | inactive | – | –
COc1ccccc1N1CCN(C(=O)C2CCN(C(=O)c3cccc(Cl)c3)CC2)CC1 | inactive | inactive | inactive | inactive | inactive | – | –
O=C(CNC(=S)NC(=O)c1ccc(Br)o1)c1ccccc1 | inactive | inactive | inactive | inactive | inactive | – | –
FC(F)(F)c1cccc(CN2CCC(c3cc(-c4cccs4)n[nH]3)CC2)c1 | inactive | inactive | inactive | inactive | inactive | – | –
CNC(=O)CC1C(=O)N(c2ccc(Cl)cc2)C(=S)N1CCc1ccc(OC)c(OC)c1 (stereo not given) | inactive | inactive | inactive | inactive | inactive | – | –
COCCn1c(C)cc(C(=O)COC(=O)c2ccc([N+](=O)[O-])o2)c1C | inactive | – | inactive | inactive | inactive | 22.5% (active) | –
O=C(NC(=S)Nc1cc(C(F)(F)F)ccc1N1CCOCC1)c1sc2ccccc2c1Cl | inactive | inactive | inactive | inactive | inactive | – | –
S=C1N(c2ccccc2)C(c2ccccc2)N2CCCN12 (stereo not given) | inactive | inactive | inactive | inactive | inactive | – | –
COc1ccc(OCCCC(=O)NNC(=O)CCN2CCN(c3ccccc3)CC2)cc1 | inactive | – | – | inactive | inactive | 19% (active) | 142% (active)
Cc1ccc2nc(C3CCN(S(=O)(=O)c4ccc5ccccc5c4)CC3)[nH]c2c1 | inactive | inactive | inactive | inactive | inactive | – | –
CCOC(=O)N1CCN(C(=S)NC(=O)c2ccc(Br)cc2)CC1 | inactive | inactive | inactive | inactive | inactive | – | –
COc1cc2c(cc1NC(=O)CSc1nnc(COc3ccc(Cl)cc3)n1C)oc1ccccc12 | inactive | – | inactive | inactive | inactive | 49.5% (active) | –
O=C(O)CCCN1C(=O)/C(=C/c2ccc(-c3nc4ccccc4s3)o2)SC1=S | inactive | – | – | inactive | inactive | 21.5% (active) | 143% (active)
CCOc1ccc(NC(=O)c2ccc(N)cc2)cc1 | inactive | inactive | inactive | inactive | inactive | – | –

From PubChem BioAssay
